Results from different studies.
Lines come from different studies, so protocols differ.
Target: Casein kinase I isoform gamma-3 (CSNK1G3, Homo sapiens, UniProt Q9Y6M4)

SMILES | effect on | technique | concentration | remaining binding
N[C@H]1CCN(c2nccc(-c3cnn4ncccc34)n2)C1 | binding | – | 1 µM | 100%
O=C(c1ccc(Nc2nccc(-c3cc4ccccc4s3)n2)cc1)N1CCC(N2CCCC2)CC1 | binding | competition with immobilised ligand | 1 µM | 100%
CCN1CCN(Cc2ccc(C(=O)Nc3ccc(C)c(Oc4ccc5c(c4)CC(=O)N5)c3)cc2C(F)(F)F)CC1 | binding | competition with immobilised ligand | 1 µM | 100%
COc1ncc2cc3ccccc3nc2c1C#N | cell-free assay | competition with immobilised ligand | 5 µM | 96%
O=C(O)[C@H]1[C@H](Cn2nnc3ccccc3c2=O)CC[C@@H]1C(=O)c1ccc(OCCC2CCOCC2)cc1 | cell-free assay | competition with immobilised ligand | 1 µM | 100%
C[C@@H]1CCN(c2nccc(-c3cnn4ncccc34)n2)C1 | binding | – | 1 µM | 65%
O=C1NC(c2ccccn2)Sc2ccccc21 (centres unmarked) | cell-free assay | competition with immobilised ligand | 1 µM | 100%
COc1ccnn2ncc(-c3ccnc(N(C)C)n3)c12 | binding | – | 1 µM | 97%
CSc1cccnc1N1CCN(Cc2nc3ccccc3[nH]2)CC1 | cell-free assay | competition with immobilised ligand | 1 µM | 86%
Cc1cnn2ncc(-c3ccnc(N(C)C)n3)c2c1 | binding | – | 1 µM | 82%
CS(=O)(=O)N1CCCC(NC(=O)[C@H](CCC2CCCCC2)NC(=O)c2ccc(CNc3ncnc4c3nnn4-c3ccccc3)cc2)C1 (some centres unmarked) | cell-free assay | competition with immobilised ligand | 0.1 µM | 100%
Nc1ncc2c(n1)-c1c([nH]c3ccc(C#CC4CC4)cc13)CCCC2 | binding | competition with immobilised ligand | 1 µM | 93%
CN(C)c1nccc(-c2cnc3ncccn23)n1 | binding | – | 1 µM | 70%
O=C(c1ccc(Nc2ncc(Cl)c(-c3ccc(Cl)s3)n2)cc1)N1CCC(N2CCCC2)CC1 | binding | competition with immobilised ligand | 1 µM | 100%
COc1cnc(Nc2cccc(S(N)(=O)=O)c2)nc1N1CCN(c2ccccc2)CC1 | binding | competition with immobilised ligand | 1 µM | 100%
O=C(NCC1CCOCC1)c1n[nH]cc1NC(=O)c1c(F)cccc1F | binding | competition with immobilised ligand | 1 µM | 78%
CC(=O)N1CCC(c2ccc(C(=O)NC3=NCCN3)cc2C(F)(F)F)CC1 | cell-free assay | competition with immobilised ligand | 1 µM | 100%
O=C(c1ccc(Nc2ncc(Cl)c(-c3cc4ccccc4s3)n2)cc1)N1CCC(N2CCCC2)CC1 | binding | competition with immobilised ligand | 1 µM | 100%
O=C(NCc1ncc(C(F)(F)F)cc1Cl)c1ccc2c(c1)C1(CCS(=O)(=O)CC1)[C@H](C1CC1)N2S(=O)(=O)c1ccc(F)cc1 | cell-free assay | competition with immobilised ligand | 1 µM | 100%
CC1CCCN1c1nccc(-c2cnn3ncccc23)n1 (centres unmarked) | binding | – | 1 µM | 100%
